# Laboratory results from paper PMC5726935 (Nature chemical biology, 2017).
# Columns and labels:
# [1] = system: TLR1/2/6, TLR3, TLR4, TLR5, TLR7, and TLR9 HEK-Blue; experiment: TLR selectivity assay in HEK-Blue TLR-overexpressing cells; type: cell-based, human; conditions: 1 μM compound, TLR-specific agonists
# TLR7 = molecular target: T1, TLR7 (Homo sapiens, UniProt Q9NYK1); experiment: SEAP assay in HEK-Blue TLR7 cells activated by R848; type: cell-based; conditions: concentrations up to 75 μM
# T1 sequence (Q9NYK1 27-1049): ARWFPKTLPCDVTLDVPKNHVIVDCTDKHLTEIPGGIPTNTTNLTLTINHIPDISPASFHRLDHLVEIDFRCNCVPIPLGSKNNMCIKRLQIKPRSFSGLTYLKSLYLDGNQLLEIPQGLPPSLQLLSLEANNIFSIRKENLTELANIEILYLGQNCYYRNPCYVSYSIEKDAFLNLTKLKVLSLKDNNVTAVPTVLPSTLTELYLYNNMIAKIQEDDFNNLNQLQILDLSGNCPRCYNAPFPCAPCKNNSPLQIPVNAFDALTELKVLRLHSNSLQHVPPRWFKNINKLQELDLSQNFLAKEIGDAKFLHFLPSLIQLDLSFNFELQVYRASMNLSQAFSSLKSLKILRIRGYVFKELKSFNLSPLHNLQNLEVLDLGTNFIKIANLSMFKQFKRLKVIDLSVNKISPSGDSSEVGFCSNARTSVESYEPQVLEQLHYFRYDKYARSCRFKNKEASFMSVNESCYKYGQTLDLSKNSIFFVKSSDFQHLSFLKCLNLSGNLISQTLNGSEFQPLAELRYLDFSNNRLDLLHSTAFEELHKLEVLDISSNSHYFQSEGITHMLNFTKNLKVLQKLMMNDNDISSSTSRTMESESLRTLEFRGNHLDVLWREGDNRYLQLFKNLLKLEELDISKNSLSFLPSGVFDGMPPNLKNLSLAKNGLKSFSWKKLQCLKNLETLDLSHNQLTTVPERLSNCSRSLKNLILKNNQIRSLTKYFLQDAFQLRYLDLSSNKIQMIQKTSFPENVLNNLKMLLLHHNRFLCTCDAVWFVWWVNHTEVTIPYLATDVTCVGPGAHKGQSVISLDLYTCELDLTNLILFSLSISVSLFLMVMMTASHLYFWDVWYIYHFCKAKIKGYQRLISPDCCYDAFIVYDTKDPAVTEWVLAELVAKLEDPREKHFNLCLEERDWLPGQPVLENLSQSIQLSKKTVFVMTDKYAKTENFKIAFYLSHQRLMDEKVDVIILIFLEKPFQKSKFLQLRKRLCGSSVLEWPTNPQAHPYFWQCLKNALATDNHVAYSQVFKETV
# HEK-Blue TLR8 cells = experiment: WST-1 cell proliferation; type: cell-based, human; conditions: HEK-Blue TLR8 cell line
# TLR8 [2] = experiment: RT-PCR of IL-8 and TNF-α mRNA in R848 treated HEK-Blue TLR8 cells; type: cell-based, human
# TLR8 [3] = experiment: ELISA of R848-induced TNF-α production in differentiated THP-1 cells; type: cell-based, human
# How it was run: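 PMA-differentiated THP-1 (100 ng/mL PMA) seeded at 2 × 10^6 cells/well in supplemented RPMI and left 24 h at 37 °C, 5% CO2 to adhere. Medium then switched to unsupplemented RPMI. […] After 24 h, TNF-α in the culture supernatant was quantified by sandwich ELISA kit.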
# TLR8 [4] = experiment: R848-induced TNF-α production in human PBMC; type: cell-based; conditions: 1 μg/mL R848, dose-dependent
# [5] = system: synovial cells from OA patients; experiment: Spontaneous cytokine release from synovial cells of OA patients; type: cell-based, human; conditions: synovial membrane cultures, 24 h
# How it was run: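 OA synovial cells were isolated from synovial membrane taken at joint replacement and cultured at 1 × 10^6 cells/mL in RPMI 1640. After 24 h, test compound was added at 0, 10, 20, 40 or 80 μM, with chloroquine as positive control. After a further 24 h, TNF-α was measured in cleared supernatant, and IL-1β in cell lysate (EDTA, protease inhibitor) after PBS washes.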
# PBMC from RA patients = experiment: TNF-α production in PBMC from RA patients; type: cell-based, human
# How it was run: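 PBMC came from four RA patients (2010 ACR criteria) and one AOSD patient, isolated by density-gradient centrifugation. Cells were cultured at 3 × 10^6 cells/mL in RPMI 1640, with test compounds at 0, 10, 40, 80 μM or 0, 2.5, 10, 20, 40 μM. TNF-α was measured in cleared supernatants after 24 h.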
# [6] = system: synovial cells isolated from osteoarthritis (OA) patients; experiment: Cytotoxicity on synovial cells from OA patients; type: cell-based, human; conditions: up to 100 μM
structure (smiles),measurement,setting,value
"Cc1cccc(-c2ccnc3c(C(N)=O)cnn23)c1 [CU-CPT8m, 7-m-Tolylpyrazolo[1,5-a]pyrimidine-3-carboxamide]",inhibition of TLRs other than TLR8,[1],did not show significant inhibition of any TLR other than TLR8
same,TLR7 signaling (TLR7-mediated NF-κB activation),TLR7,not affected
same,cytotoxicity,HEK-Blue TLR8 cells,negligible cytotoxicity
same,elevation of IL-8 mRNA level induced by R848,TLR8 [2]; 1 μM compound,completely abolished
same,elevation of TNF-α mRNA level induced by R848,TLR8 [2]; 1 μM compound,completely abolished
same,IC50,"TLR8 [3]; Homo sapiens, THP-1, 24 h, read-out: IC50, R848-induced TNF-α production",90 ± 10 nM
same,R848-induced TNF-α secretion,TLR8 [4],reversed
same,spontaneous release of IL-1β,[5],significant inhibitory effects
same,spontaneous release of TNF-α,[5],significant inhibitory effects
same,TNF-α level,"PBMC from RA patients; PBMCs from RA patients (and one AOSD patient), dose-dependent",significantly suppressed
same,cytotoxicity,[6],little cytotoxicity
"O=C(O)c1cnn2c(-c3cccc(C(F)(F)F)c3)ccnc12 [compound 6, 7-(3-(Trifluoromethyl)phenyl)pyrazolo[1,5-a]pyrimidine-3-carboxylic acid]",inhibition of R848-induced IL-8 mRNA level,TLR8 [2]; 10 μM compound,negligible inhibition
same,inhibition of R848-induced TNF-α mRNA level,TLR8 [2]; 10 μM compound,negligible inhibition
same,inhibition of R848-induced TNF-α production,"TLR8 [3]; THP-1, 10 μM compound",failed to show significant inhibition
same,R848-induced TNF-α secretion,TLR8 [4],not by 6
same,inhibition of TNF-α level,"PBMC from RA patients; PBMCs from RA patients, up to 80 μM",did not show significant inhibition
